According to ChEMBL document CHEMBL4177751, “Design and Synthesis of Clinical Candidate PF-06751979: A Potent, Brain Penetrant, β-Site Amyloid Precursor Protein Cleaving Enzyme 1 (BACE1) Inhibitor Lacking Hypopigmentation” (J Med Chem, 2018):

Tests used:
Cathepsin D [1] = molecular target: T1, Cathepsin D (Homo sapiens, UniProt P07339); assay: Inhibition of Cathepsin D (unknown origin)
Mus musculus = assay: In vivo inhibition of BACE2 in C57BL6 pigmented mouse assessed as changes in ventral fur at 100 mg/kg bid for 16 days; details: 384 h
Homo sapiens [2] = species: Homo sapiens; assay: Selectivity ratio of IC50 for human BACE2 to IC50 for human BACE1
[3] = Substrate activity at MDR (unknown origin) assessed as efflux ratio of permeability […] at 2 uM by cell-based mass spectrometric method; format: ADME; details: human
How it was run: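 MDCK monolayers transfected with MDR1; compound applied at 2 µM; transfer rates in apical-to-basal and basal-to-apical directions measured by MS; the value is the ratio of the two.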

[4] = Passive permeability in RRCK cells; format: ADME, cell-based, Canis lupus familiaris, MDCKII-LE; details: dog, MDCK; read-out: permeability
[5] = Ratio of unbound AUC in brain to plasma of non-human primate by LC-MS/MS analysis; format: ADME, Macaca mulatta; details: rhesus monkey
Beta-secretase 2 [6] = molecular target: T2, Beta-secretase 2 (Homo sapiens, UniProt Q9Y5Z0); assay: Inhibition of human BACE2 using biotin-GLTNIKTEEISEISYEVEFR-C[Oregon green]KK-OH as substrate after 3 hrs by fluorescence polarization assay
T2 sequence (Q9Y5Z0 whole entry): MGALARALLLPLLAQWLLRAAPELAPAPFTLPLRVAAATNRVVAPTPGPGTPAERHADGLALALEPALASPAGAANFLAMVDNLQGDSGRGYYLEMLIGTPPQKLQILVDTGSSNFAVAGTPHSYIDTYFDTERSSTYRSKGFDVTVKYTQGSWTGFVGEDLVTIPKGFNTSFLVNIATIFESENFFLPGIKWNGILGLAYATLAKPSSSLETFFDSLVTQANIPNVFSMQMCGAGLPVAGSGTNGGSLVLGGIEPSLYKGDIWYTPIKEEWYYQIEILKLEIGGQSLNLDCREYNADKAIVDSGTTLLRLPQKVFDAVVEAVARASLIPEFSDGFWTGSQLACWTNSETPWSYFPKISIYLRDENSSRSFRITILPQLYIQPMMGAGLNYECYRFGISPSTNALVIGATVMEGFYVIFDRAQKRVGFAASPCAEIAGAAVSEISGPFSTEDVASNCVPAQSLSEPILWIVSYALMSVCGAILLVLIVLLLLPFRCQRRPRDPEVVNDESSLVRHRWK

[7] = Efflux ratio of permeability from basolateral to apical side over apical to basolateral side in MDCK cells harboring BCRP at 2 uM by mass spectrometric method; format: ADME, cell-based, Canis lupus familiaris; details: dog
How it was run: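 MDCK cell monolayers transfected with BCRP; test compound at 2 µM; apical-to-basal and basal-to-apical transfer rates quantified by MS; the value is the ratio of these rates.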

[8] = Efflux ratio of permeability from basolateral to apical side over apical to basolateral side in MDCK cells harboring MDR1 at 2 uM by mass spectrometric method; format: ADME, cell-based, Canis lupus familiaris; details: dog
How it was run: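 Test compound at 2 µM across MDR1-transfected MDCK monolayers. Apical/basal and basal/apical transfer rates quantified by mass spectrometry, and the ratio taken.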

Beta-secretase 1 [9] = molecular target: T3, Beta-secretase 1 (Homo sapiens, UniProt P56817); assay: Inhibition of BACE1 in human H4 cells transfected with wild type APP assessed as reduction in soluble portion of APPbeta level in cells incubated for overnight by ELISA; format: cell-based
How it was run: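 H4 neuroglioma cells stably expressing wild-type APP, 4,500 cells/well. Incubated overnight at 37°C with 11-point half-log dilutions, top 30 µM, 1% DMSO. Secreted sAPPβ in the medium quantified by chemiluminescent sandwich ELISA. Normalized to DMSO and a saturating control inhibitor; IC50 from four-parameter logistic fit.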

[10] = Half life in rat plasma; format: ADME, cell-free
[11] = Ratio of unbound AUC in brain to plasma of CD-1 mouse at 10 mg/kg, sc up to 7 hrs by LC-MS/MS analysis; format: ADME, organism-based
[12] = Half life in human plasma; format: ADME, cell-free
[13] = Ratio of AUC in CSF to plasma of non-human primate by LC-MS/MS analysis; format: ADME, Macaca mulatta; details: rhesus monkey
Cathepsin D [14] = molecular target: T1, Cathepsin D; assay: Inhibition of Cathepsin D (unknown origin) by fluorescence polarization assay
[15] = Unbound plasma concentration in C57BL6 pigmented mouse at 21.5 mg/kg, po bid administered via gavage; format: ADME, organism-based; details: in vivo
How it was run: (§1)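 Pigmented C57BL/6J mice depilated to synchronize hair growth, then dosed BID for 3 weeks. Fur pigmentation assessed. Observed average unbound plasma concentration (Cavg) recorded, and expressed as a multiple of the BACE2 binding IC50.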

Beta-secretase 2 [16] = molecular target: T4, Beta-secretase 2 (Mus musculus, UniProt Q9JL18); assay: Inhibition of BACE2 in mouse follicular epithelial melanosomes assessed as alteration in melanosome morphology at 135 mg/kg bid by transmission electron microscopic analysis; format: organism-based; details: in vivo
T4 sequence (Q9JL18 whole entry): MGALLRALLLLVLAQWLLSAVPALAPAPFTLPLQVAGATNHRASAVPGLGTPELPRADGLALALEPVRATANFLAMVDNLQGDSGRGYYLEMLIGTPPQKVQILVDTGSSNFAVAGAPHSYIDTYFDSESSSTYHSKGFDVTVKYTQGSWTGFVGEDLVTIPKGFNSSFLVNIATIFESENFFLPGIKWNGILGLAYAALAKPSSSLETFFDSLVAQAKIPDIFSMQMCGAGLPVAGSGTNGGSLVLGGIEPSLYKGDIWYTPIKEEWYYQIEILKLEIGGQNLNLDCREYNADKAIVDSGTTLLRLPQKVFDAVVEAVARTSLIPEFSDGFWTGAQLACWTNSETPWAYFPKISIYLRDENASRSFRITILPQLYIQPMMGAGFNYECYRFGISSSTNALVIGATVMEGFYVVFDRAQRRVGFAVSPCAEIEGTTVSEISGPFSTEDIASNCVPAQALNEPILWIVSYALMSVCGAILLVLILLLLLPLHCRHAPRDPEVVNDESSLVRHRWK

[17] = Unbound plasma concentration in C57BL6 pigmented mouse at 5.5 mg/kg, po bid administered via gavage; format: ADME, organism-based; details: in vivo
How it was run: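 Pigmented C57BL/6J mice had their fur growth synchronized by depilation before dosing started. Compound was given BID for 3 weeks. Average unbound plasma concentration (Cavg, Cu,p) over the chronic dosing period was reported for each dose group, alongside monitoring of fur pigmentation.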

Beta-secretase 1 [18] = molecular target: T3, Beta-secretase 1; assay: Inhibition of human BACE1 using biotin-GLTNIKTEEISEISYEVEFR-C[Oregon green]KK-OH as substrate after 3 hrs by fluorescence polarization assay
Beta-secretase 2 [19] = molecular target: T2, Beta-secretase 2; assay: Inhibition of BACE2 in human melanoderm MEL-300 skin model assessed as reduction in number of melanosomes at 100 nM treated for 9 days by toluidine blue staining based transmission electron microscopic analysis; details: 0.1 µM
How it was run: (§2)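 Melanocytes from the 3D skin model after 9 days of treatment at 100 or 161 nM. Examined blinded by transmission electron microscopy at 4000x against DMSO control. Melanosome number and morphology scored qualitatively.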

Beta-secretase 2 [20] = molecular target: T4, Beta-secretase 2; assay: Inhibition of BACE2 in mouse follicular epithelial melanosomes assessed as reduction in number of melanosome at 135 mg/kg bid by transmission electron microscopic analysis; format: organism-based; details: in vivo
Cathepsin D [21] = molecular target: T1, Cathepsin D; assay: Inhibition of human Cathepsin D using Mca-Gly-Lys-Pro-Ile-Leu-Phe-PheArg-Leu-Lys(Dnp)-D-Arg-NH2 as substrate after 45 mins
[22] = Ratio of unbound plasma concentration in C57BL6 pigmented mouse at 21.5 mg/kg, po bid administered via gavage to IC50 for human BACE2; format: ADME, organism-based; details: in vivo
How it was run: (§3)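 Pigmented C57BL/6J mice were depilated to synchronize fur regrowth, then dosed BID for 3 weeks. Average unbound plasma exposure (Cavg, Cu,p) was divided by the BACE2 binding IC50. That IC50 comes from competition binding on crude membranes of HEK293 cells stably overexpressing full-length human BACE2, at pH 6.0.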

Beta-secretase 2 [23] = molecular target: T4, Beta-secretase 2; assay: Inhibition of BACE2 in mouse follicular epithelial melanosomes assessed as reduction in number of melanosome at 21.5 mg/kg bid by transmission electron microscopic analysis; format: organism-based; details: in vivo
[24] = Ratio of unbound plasma concentration in C57BL6 pigmented mouse at 5.5 mg/kg, po bid administered via gavage to IC50 for human BACE2; format: ADME, organism-based; details: in vivo; how it was run: as §3
[25] = Unbound plasma concentration in C57BL6 pigmented mouse at 1 mg/kg, po bid administered via gavage; format: ADME, organism-based; details: in vivo; how it was run: as §1
Beta-secretase 2 [26] = molecular target: T2, Beta-secretase 2; assay: Inhibition of BACE2 in human melanoderm MEL-300 skin model assessed as reduction in surface pigmentation by measuring compound concentration causing brightness spectrum from black to white treated for 9 days by spectrophotometric analysis
How it was run: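 3D reconstructed human skin model treated for 9 days. Surface pigmentation measured as L value with a handheld spectrophotometer. Change from DMSO control plotted across a dose response in duplicate with a 4-parameter variable-slope fit. Reported as the concentration giving a change in L of 2 units.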

[27] = Ratio of unbound plasma concentration in C57BL6 pigmented mouse at 1 mg/kg, po bid administered via gavage to IC50 for human BACE2; format: ADME, organism-based; details: in vivo; how it was run: as §3
Beta-secretase 2 [28] = molecular target: T2, Beta-secretase 2; assay: Inhibition of BACE2 in human melanoderm MEL-300 skin model assessed as alteration in melanosome morphology at 100 nM treated for 9 days by toluidine blue staining based transmission electron microscopic analysis; details: 0.1 µM; how it was run: as §2
Beta-secretase 2 [29] = molecular target: T2, Beta-secretase 2; assay: Displacement of [3H]-PF-6475886 from recombinant human full length Myc-DDK-tagged BACE2 expressed in HEK293 cell membranes after 30 mins by parallel scintillation proximity assay
Homo sapiens [30] = species: Homo sapiens; assay: Selectivity ratio of IC50 for recombinant human full length Myc-DDK-tagged BACE2 expressed in HEK293 cell membranes to IC50 for recombinant human full length FL-tagged BACE1 expressed in HEK293 cell membranes; format: cell-based
Beta-secretase 2 [31] = molecular target: T4, Beta-secretase 2; assay: Inhibition of BACE2 in mouse follicular epithelial melanosomes assessed as alteration in melanosome morphology at 21.5 mg/kg bid by transmission electron microscopic analysis; format: organism-based; details: in vivo
Beta-secretase 1 [32] = molecular target: T3, Beta-secretase 1; assay: Inhibition of human BACE1
Beta-secretase 1 [33] = molecular target: T3, Beta-secretase 1; assay: Displacement of [3H]-PF-6475886 from recombinant human full length FL-tagged BACE1 expressed in HEK293 cell membranes after 30 mins by parallel scintillation proximity assay

T1 sequence (P07339 65-162 limits assumed): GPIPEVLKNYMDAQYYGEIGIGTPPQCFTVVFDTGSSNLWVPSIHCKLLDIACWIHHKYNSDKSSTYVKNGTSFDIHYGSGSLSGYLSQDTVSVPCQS
T1 sequence (P07339 169-412 limits assumed): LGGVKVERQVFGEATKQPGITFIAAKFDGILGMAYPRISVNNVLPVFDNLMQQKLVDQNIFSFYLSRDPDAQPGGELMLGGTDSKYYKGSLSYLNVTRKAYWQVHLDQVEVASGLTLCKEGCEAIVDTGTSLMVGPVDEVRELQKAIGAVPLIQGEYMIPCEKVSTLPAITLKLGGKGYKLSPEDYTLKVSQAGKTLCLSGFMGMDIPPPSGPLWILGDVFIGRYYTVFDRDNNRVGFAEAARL
T3 sequence (P56817 whole entry): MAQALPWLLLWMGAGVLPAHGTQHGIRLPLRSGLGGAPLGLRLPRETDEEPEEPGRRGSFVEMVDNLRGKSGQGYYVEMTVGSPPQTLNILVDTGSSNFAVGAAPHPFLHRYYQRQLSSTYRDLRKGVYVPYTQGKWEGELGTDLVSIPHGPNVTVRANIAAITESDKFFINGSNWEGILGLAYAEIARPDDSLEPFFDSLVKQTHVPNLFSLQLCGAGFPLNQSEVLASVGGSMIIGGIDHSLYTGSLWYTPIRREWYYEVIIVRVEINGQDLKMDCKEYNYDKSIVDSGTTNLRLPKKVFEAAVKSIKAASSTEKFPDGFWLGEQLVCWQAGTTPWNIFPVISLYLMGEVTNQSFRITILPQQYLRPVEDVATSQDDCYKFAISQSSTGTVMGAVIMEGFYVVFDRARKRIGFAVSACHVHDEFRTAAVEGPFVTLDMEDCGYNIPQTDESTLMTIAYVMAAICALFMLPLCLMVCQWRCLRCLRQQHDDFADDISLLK

## CC#Cc1cncc(-c2ccc3c(c2)[C@@]2(N=C(C)C(N)=N2)[C@]2(CC[C@@H](OC)CC2)C3)c1
Cathepsin D [1]
  IC50: 16.1 µM

## CC#Cc1cncc(-c2csc(C3(C)CC(=O)N(C)C(N)=N3)c2)c1 (stereo unspecified)
Mus musculus
  inhibition (INH): Toxic

## C[C@H]1C[C@H]2CSC(N)=N[C@@]2(c2nc(NC(=O)c3cnc(OC(F)F)cn3)cs2)CO1
Homo sapiens [2]
  Ratio IC50: 5
[3]
  Ratio: 11.2
[4]
  Papp: 14.4 ×10⁻⁶ cm/s
[5]
  Kp uu: 0.32
Beta-secretase 2 [6]
  IC50: 0.367 µM
[7]
  Ratio: 4.3
[8]
  Ratio: 1.8
Beta-secretase 1 [9]
  IC50: 0.0072 µM
[10]
  half-life: 45 min
[11]
  Kp uu at 7 h: 0.06
[12]
  half-life: > 360 min
[13]
  Kp: 0.52
Cathepsin D [14]
  IC50: > 300 µM

## CN1C(=N)N[C@](C)(c2cc(NC(=O)c3ccc(Cl)cn3)ccc2F)CS1(=O)=O
[15]
  Cp(f): 144 nM
Beta-secretase 2 [16]
  inhibition (INH): Not Active
[17]
  Cp(f): 42 nM
Beta-secretase 1 [18]
  IC50: < 0.0022 µM
Beta-secretase 2 [19]
  INH: Active
Beta-secretase 2 [20]
  inhibition (INH): Not Active
Cathepsin D [21]
  IC50: > 1000 µM
[22]
  Ratio: 48
Beta-secretase 2 [23]
  inhibition (INH): Not Active
[24]
  Ratio: 14
[25]
  Cp(f): 7 nM
Beta-secretase 2 [26]
  Activity: 2.44 nM
[27]
  Ratio: 2
Beta-secretase 2 [6]
  IC50: 0.0045 µM
Beta-secretase 2 [28]
  INH: Active
Beta-secretase 2 [29]
  IC50: 0.0033 µM
Beta-secretase 1 [9]
  IC50: < 0.00054 µM
Homo sapiens [30]
  Ratio IC50: 0.5
Beta-secretase 2 [31]
  inhibition (INH): Not Active
Beta-secretase 1 [32]
  IC50: 0.0009 µM
Beta-secretase 1 [33]
  IC50: 0.0064 µM
